Experimental data reported in ChEMBL document CHEMBL3286203, “Reactive oxygen species (ROS) inducible DNA cross-linking agents and their effect on cancer cells and normal lymphocytes” (J Med Chem, 2014).

What was measured:
[1] = Drug level in deuterated phosphate buffer treated with 40 mM N,N-Bis(2-chloroethyl)-4-(4,4,5,5-tetramethyl-1,3,2-dioxaborolan-2-yl)aniline after 24 hrs by 1H-NMR analysis; assay type: physicochemical
Summary of the method: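 1H NMR of the boronate mustard (40 mM) held 24 h in deuterated potassium phosphate buffer (4.0 mM) with no H2O2. Solvent was 1.0 M deuterated potassium phosphate buffer/DMSO-d6/D2O = 2:450:48.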

[2] = Induction of [32P]-labeled 49-mer oligonucleotide duplex DNA 12 with GNC sequence at terminus (unknown origin) interstrand cross-linking at 1 mM after 16 hrs by PAGE
Summary of the method: (§1)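 32P-labelled 12a (1.0 μM) annealed with 1.5 equiv of 12b in 10 mM potassium phosphate pH 7 / 100 mM NaCl (65 °C for 3 min, then slow cooling). Duplex incubated with compound (final 1 μM–5 mM), with or without H2O2, in NaCl and potassium phosphate pH 8 at room temperature for 16 h. Quenched in formamide; 20% denaturing PAGE.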

[3] = Ratio of induction of [32P]-labeled 49-mer oligonucleotide duplex DNA 12 with GNC sequence at terminus (unknown origin) interstrand cross-linking in presence of H2O2 to induction of [32P]-labeled 49-mer oligonucleotide duplex DNA 12 with GNC sequence at terminus (unknown origin) in absence of H2O2; summary of the method: as §1
[4] = Induction of [32P]-labeled 49-mer oligonucleotide duplex DNA 12 with GNC sequence at terminus (unknown origin) interstrand cross-linking at 50 uM after 16 hrs by PAGE in presence of H2O2; summary of the method: as §1

Q: With `CC(C)(O)C(C)(C)O` as the compound, how does the Drug metabolism [1] read?
A: metabolite_detected

Q: With `CC1(C)OB(c2ccc(N(CCOS(C)(=O)=O)CCOS(C)(=O)=O)cc2)OC1(C)C` as the compound, how does the Activity [2] read?
A: 22%

Q: And the Ratio [3]?
A: 3

Q: What about the Activity [4] of the same compound?
A: 3%
